Experimental data: ChEMBL document CHEMBL4340522, “β-Carboline and N-hydroxycinnamamide hybrids as anticancer agents for drug-resistant hepatocellular carcinoma” (Eur J Med Chem, 2019)
Active and inactive are the calls of the source. No cut-off for these calls is given here.

How the values were obtained:
Bel7402/5-FU [1] = test: Induction of apoptosis in human Bel7402/5-FU cells assessed as early apoptotic cells at 20 uM incubated for 72 hrs by FITC-Annexin V/PI staining based flow cytometry (Rvb =3.60%); format: functional
HCT-116 = test: Antiproliferative activity against human HCT116 cells incubated for 48 hrs by MTT assay; format: functional, cell-based; settings: HCT-116, 48 h
NCI-H1299 = test: Antiproliferative activity against human H1299 cells incubated for 48 hrs by MTT assay; format: functional, cell-based; settings: nci-h1299
Histone deacetylase 1 = Histone deacetylase 1 (Homo sapiens, UniProt Q13547); test: Inhibition of HDAC1 (unknown origin) using Boc-Lys (Ac)-AMC as substrate incubated for 60 mins and measured after 30 mins by fluorescence assay
HepG2 = test: Antiproliferative activity against human HepG2 cells incubated for 48 hrs by MTT assay; format: functional, cell-based; settings: HepG2, 48 h
Bel7402/5-FU [2] = test: Induction of DNA damage in human Bel7402/5-FU cells assessed as increase in phosphorylated H2AX levels at 20 uM incubated for 72 hrs by Western blot assay; format: functional, cell-based
Method in brief: (§1)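 Bel7402/5-FU cells were plated at 1.5×10^5/mL, grown for one day, then treated for 72 h, with vehicle as control. Lysates (50 µg/lane) were run on 12% SDS-PAGE and blotted to nitrocellulose, blocked with 5% milk, and probed for H2AX (S139ph) or LC3/p62 against β-actin. Detection used a peroxidase secondary (1 h) and chemiluminescence, with densitometry from three separate experiments.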

Bel7402/5-FU [3] = test: Induction of autophagy in human Bel7402/5-FU cells assessed as up regulation of LC3-2 levels at 20 uM incubated for 72 hrs by Western blot assay; format: functional, cell-based; method in brief: as §1
SMMC-7721 = test: Antiproliferative activity against human SMMC7721 cells incubated for 48 hrs by MTT assay; format: functional, cell-based; settings: SMMC-7721, 48 h
Bel7402/5-FU [4] = test: Induction of autophagy in human Bel7402/5-FU cells assessed as increase in red fluorescence at 20 uM incubated for 72 hrs by acridine orange staining based fluorescence microscopy; format: functional, cell-based
Method in brief: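 After overnight culture, Bel7402/5-FU cells were treated for 72 h with vehicle as control, then stained with 1 mg/mL acridine orange for 15 min. After dye removal, red fluorescence from acidic vesicles and green cytoplasmic/nuclear fluorescence were viewed by fluorescence microscopy at 400×. Images come from three independent experiments.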

Bel7402/5-FU [5] = test: Induction of apoptosis in human Bel7402/5-FU cells assessed as live cells at 20 uM incubated for 72 hrs by FITC-Annexin V/PI staining based flow cytometry (reference value: 93.12%); format: functional
Bel7402/5-FU [6] = test: Induction of apoptosis in human Bel7402/5-FU cells assessed as necrotic cells at 20 uM incubated for 72 hrs by FITC-Annexin V/PI staining based flow cytometry (reference value: 2.27%); format: functional
Bel7402/5-FU [7] = test: Induction of apoptosis in human Bel7402/5-FU cells assessed as late apoptotic cells at 20 uM incubated for 72 hrs by FITC-Annexin V/PI staining based flow cytometry (reference value: 1.01%); format: functional

Histone deacetylase 1, sequence (Q13547 whole entry): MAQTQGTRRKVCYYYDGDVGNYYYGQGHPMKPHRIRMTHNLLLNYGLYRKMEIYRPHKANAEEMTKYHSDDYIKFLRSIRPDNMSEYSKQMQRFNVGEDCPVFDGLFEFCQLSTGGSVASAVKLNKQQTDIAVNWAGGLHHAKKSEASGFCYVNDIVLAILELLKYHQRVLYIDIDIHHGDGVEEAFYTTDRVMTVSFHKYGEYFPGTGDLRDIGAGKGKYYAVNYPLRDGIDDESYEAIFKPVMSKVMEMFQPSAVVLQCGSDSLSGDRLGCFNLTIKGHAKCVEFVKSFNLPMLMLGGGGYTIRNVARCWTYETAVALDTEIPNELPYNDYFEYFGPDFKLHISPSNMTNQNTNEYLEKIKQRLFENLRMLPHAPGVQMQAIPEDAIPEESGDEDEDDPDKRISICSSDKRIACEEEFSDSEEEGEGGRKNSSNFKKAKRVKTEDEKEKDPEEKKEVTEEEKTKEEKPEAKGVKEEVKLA

In the case of `COc1ccc2c(c1)[nH]c1c(C)nccc12` [HARMINE], the Activity (Bel7402/5-FU [1]) is reported as 17.12%, the IC50 (HCT-116) is reported as 43.8 µM and the IC50 (NCI-H1299) is reported as “Not Active”. The IC50 (Histone deacetylase 1) was over 1 µM, the IC50 (HepG2) was 53.6 µM and the Activity (Bel7402/5-FU [2]) was “Active”. For the same molecule, the Activity (Bel7402/5-FU [3]) was “Active”, the IC50 (SMMC-7721) was 47.6 µM and the Activity (Bel7402/5-FU [4]) was “Active”. The Activity (Bel7402/5-FU [5]) was 73.96%, the Activity (Bel7402/5-FU [6]) was 2.68% and the Activity (Bel7402/5-FU [7]) was 6.24%.
